As a reminder, the inhibition is the drop in the measured response relative to a control, in per cent. For orientation: IC50 means the concentration that gives 50% inhibition. The low end stands for greater potency in that assay, the high end for weaker potency in that assay.

The target in assay [1] is Tyrosine-protein kinase Fer (Homo sapiens, UniProt P16591). Put plainly: Inhibition of FER Lys1 labeling site in human A-375 cells at 0.5 uM by KiNativ Profiling analysis relative to control. In kind it is cell-based.
For assay [2], the target named is T1, Serine/threonine-protein kinase TAO2 (Homo sapiens) (UniProt Q9UL54).
T1 sequence (whole entry): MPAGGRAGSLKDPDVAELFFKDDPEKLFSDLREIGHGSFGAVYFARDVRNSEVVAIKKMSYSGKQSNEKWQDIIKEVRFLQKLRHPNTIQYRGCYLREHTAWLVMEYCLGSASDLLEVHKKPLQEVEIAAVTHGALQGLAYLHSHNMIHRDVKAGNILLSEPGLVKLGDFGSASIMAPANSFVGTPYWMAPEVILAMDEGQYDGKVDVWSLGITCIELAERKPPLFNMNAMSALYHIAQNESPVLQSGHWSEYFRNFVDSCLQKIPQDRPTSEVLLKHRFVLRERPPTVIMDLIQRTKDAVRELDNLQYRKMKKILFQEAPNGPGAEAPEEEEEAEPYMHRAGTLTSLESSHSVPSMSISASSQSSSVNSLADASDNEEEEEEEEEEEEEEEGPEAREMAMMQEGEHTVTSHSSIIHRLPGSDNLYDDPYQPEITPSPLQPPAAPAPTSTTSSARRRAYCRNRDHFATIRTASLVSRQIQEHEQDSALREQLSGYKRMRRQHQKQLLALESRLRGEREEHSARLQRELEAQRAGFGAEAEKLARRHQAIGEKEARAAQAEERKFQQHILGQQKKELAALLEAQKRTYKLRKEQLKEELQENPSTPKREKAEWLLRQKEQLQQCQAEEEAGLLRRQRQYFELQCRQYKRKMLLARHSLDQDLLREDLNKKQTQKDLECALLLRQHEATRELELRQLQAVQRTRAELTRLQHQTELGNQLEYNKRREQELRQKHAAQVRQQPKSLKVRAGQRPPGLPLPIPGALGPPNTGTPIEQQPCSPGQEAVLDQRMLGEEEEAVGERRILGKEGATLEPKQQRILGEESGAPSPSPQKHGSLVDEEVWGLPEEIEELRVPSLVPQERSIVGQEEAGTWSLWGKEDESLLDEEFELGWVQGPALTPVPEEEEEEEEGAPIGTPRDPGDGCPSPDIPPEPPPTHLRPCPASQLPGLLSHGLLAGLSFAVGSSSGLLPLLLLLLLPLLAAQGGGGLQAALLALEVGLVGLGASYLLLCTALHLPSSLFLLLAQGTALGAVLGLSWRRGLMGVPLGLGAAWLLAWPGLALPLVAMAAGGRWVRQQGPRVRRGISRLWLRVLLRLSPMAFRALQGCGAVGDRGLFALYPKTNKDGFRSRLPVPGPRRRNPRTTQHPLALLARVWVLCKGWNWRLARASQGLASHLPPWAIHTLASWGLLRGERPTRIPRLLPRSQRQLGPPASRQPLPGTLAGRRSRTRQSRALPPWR
Put plainly: Inhibition of TAO2 Lys2 labeling site in human A-375 cells at 0.5 uM by KiNativ Profiling analysis relative to control. The assay is classed as cell-based.

For assay [3], the target named is Mitogen-activated protein kinase 14 (Homo sapiens, UniProt Q16539). Put plainly: Inhibition of p38 alpha in human A-375 cells at 0.5 uM by KiNativ Profiling analysis relative to control. The assay is classed as cell-based.
The target in assay [4] is T2, Ephrin type-B receptor 4 (Homo sapiens) (UniProt P54760).
T2 sequence (whole entry): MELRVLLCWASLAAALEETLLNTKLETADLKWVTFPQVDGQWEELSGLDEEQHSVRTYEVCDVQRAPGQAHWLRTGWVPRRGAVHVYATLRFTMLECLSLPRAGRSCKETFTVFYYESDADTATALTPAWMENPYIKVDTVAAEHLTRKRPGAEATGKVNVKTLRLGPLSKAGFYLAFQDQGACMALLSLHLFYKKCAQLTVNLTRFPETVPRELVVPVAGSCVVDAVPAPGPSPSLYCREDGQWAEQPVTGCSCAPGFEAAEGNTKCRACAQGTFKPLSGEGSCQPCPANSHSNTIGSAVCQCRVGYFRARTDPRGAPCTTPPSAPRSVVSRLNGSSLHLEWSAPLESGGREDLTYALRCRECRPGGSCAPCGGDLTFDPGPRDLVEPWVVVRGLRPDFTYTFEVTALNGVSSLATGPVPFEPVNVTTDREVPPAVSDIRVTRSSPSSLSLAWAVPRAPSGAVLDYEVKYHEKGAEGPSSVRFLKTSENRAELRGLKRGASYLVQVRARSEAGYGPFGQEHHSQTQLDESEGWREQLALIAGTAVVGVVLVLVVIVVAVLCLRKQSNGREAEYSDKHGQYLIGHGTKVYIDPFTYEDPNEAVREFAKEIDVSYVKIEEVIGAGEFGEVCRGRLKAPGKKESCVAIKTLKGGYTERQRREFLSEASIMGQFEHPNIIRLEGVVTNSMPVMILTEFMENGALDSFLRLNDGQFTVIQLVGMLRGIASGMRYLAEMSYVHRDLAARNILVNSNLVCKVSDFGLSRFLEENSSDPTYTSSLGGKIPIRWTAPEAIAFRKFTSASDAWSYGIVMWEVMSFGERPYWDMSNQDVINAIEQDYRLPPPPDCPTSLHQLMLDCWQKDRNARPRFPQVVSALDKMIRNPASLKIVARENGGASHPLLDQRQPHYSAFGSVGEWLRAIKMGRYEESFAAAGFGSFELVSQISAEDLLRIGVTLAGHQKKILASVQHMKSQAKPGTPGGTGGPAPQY
As to the kind of experiment: Inhibition of EphB4 ACT labeling site in human A-375 cells at 5 uM by KiNativ Profiling analysis relative to control. The assay is classed as cell-based. A digest of the protocol:
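Live A375 melanoma cells were treated with compound at 0.5 or 5 μM, then lysed. Lysates were labeled with a lysine-reactive ATP or ADP-biotin probe. The read-out was protection of each kinase probe-labeling site from labeling, relative to control.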

The target in assay [5] is Tyrosine-protein kinase CSK (Homo sapiens, UniProt P41240). Put plainly: Inhibition of CSK (unknown origin) ACT labeling site by KiNativ Profiling analysis.
For assay [6], the target named is TRAF2 and NCK-interacting protein kinase (Homo sapiens) (UniProt Q9UKE5). Put plainly: Inhibition of ZC2/TNIK Lys1 labeling site in human A-375 cells at 5 uM by KiNativ Profiling analysis relative to control. In kind it is cell-based.
For assay [7], the target named is Serine/threonine-protein kinase 10 (Homo sapiens) (UniProt O94804). Put plainly: Inhibition of LOK Lys1 labeling site harbouring ETGALAAAKVIETK in human A-375 cells at 0.05 uM by KiNativ Profiling analysis relative to control. The assay is classed as cell-based.
The nature of assay [8]: Inhibition of p70S6K Lys2 labeling site in human A-375 cells at 0.05 uM by KiNativ Profiling analysis relative to control. Particulars: condition cancer.
The target in assay [9] is Cyclin-dependent kinase 10 (Homo sapiens) (UniProt Q15131). As to the kind of experiment: Inhibition of CDK10 Lys2 labeling site in human A-375 cells at 5 uM by KiNativ Profiling analysis relative to control. In kind it is cell-based. A digest of the protocol:
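Intact A375 melanoma cells were treated with compound at 5 or 0.5 μM, then lysed. Lysate kinases were labeled with a lysine-reactive ATP or ADP-biotin probe (KiNativ). Inhibition is read as protection of each kinase labeling site from probe labeling.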

Sequence of Mitogen-activated protein kinase 14 (Q16539 whole entry): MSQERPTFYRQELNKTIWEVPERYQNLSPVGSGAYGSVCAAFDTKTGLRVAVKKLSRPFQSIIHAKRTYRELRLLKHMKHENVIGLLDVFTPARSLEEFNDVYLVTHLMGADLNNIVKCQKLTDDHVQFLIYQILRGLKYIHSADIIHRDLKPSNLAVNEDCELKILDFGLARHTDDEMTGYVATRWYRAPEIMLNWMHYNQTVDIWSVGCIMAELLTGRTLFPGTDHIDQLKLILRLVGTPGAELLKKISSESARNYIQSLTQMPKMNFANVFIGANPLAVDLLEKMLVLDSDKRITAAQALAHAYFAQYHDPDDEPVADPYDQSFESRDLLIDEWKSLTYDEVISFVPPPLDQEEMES
Sequence of Cyclin-dependent kinase 10 (Homo sapiens) (Q15131 whole entry): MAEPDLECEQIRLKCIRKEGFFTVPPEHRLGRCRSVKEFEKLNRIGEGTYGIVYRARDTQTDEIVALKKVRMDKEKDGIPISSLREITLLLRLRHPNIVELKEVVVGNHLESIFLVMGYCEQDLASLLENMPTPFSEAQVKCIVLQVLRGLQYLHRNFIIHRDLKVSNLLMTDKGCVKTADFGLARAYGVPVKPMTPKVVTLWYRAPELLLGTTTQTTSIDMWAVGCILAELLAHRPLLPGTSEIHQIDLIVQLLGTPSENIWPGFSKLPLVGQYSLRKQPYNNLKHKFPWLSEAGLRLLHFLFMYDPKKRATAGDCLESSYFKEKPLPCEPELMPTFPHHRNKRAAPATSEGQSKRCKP
Sequence of Tyrosine-protein kinase CSK (P41240 whole entry): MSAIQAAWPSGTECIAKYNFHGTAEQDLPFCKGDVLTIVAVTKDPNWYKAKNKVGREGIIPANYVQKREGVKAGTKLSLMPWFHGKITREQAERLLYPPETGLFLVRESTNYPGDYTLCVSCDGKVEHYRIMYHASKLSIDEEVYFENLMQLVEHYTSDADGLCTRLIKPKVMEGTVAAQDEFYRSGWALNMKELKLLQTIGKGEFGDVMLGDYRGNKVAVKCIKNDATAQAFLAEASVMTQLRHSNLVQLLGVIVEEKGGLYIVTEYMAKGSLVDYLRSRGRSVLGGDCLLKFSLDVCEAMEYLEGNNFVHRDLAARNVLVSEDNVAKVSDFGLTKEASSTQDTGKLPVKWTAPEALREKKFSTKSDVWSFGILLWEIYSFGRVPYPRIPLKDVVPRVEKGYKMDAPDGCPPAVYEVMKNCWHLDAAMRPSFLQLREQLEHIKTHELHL
Sequence of Tyrosine-protein kinase Fer (P16591 whole entry, looked up): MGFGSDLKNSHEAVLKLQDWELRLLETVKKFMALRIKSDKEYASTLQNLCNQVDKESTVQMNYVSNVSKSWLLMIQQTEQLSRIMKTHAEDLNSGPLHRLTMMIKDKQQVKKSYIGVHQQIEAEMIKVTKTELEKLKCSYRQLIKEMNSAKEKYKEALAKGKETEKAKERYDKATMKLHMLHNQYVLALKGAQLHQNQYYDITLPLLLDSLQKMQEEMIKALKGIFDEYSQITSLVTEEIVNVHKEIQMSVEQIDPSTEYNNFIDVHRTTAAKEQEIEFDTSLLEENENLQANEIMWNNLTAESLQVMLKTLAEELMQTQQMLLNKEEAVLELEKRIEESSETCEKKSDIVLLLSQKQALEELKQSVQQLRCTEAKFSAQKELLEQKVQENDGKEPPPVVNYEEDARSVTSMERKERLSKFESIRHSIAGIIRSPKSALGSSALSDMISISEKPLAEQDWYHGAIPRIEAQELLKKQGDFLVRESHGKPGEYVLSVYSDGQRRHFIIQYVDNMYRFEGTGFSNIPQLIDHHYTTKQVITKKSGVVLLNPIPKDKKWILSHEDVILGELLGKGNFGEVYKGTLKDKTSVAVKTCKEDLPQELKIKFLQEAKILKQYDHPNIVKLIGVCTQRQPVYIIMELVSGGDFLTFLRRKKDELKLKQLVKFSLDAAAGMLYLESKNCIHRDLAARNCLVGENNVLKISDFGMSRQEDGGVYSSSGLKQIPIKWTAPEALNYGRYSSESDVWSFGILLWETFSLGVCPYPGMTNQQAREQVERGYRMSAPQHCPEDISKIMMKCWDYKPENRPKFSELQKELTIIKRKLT
Sequence of TRAF2 and NCK-interacting protein kinase (Homo sapiens) (Q9UKE5 whole entry, looked up): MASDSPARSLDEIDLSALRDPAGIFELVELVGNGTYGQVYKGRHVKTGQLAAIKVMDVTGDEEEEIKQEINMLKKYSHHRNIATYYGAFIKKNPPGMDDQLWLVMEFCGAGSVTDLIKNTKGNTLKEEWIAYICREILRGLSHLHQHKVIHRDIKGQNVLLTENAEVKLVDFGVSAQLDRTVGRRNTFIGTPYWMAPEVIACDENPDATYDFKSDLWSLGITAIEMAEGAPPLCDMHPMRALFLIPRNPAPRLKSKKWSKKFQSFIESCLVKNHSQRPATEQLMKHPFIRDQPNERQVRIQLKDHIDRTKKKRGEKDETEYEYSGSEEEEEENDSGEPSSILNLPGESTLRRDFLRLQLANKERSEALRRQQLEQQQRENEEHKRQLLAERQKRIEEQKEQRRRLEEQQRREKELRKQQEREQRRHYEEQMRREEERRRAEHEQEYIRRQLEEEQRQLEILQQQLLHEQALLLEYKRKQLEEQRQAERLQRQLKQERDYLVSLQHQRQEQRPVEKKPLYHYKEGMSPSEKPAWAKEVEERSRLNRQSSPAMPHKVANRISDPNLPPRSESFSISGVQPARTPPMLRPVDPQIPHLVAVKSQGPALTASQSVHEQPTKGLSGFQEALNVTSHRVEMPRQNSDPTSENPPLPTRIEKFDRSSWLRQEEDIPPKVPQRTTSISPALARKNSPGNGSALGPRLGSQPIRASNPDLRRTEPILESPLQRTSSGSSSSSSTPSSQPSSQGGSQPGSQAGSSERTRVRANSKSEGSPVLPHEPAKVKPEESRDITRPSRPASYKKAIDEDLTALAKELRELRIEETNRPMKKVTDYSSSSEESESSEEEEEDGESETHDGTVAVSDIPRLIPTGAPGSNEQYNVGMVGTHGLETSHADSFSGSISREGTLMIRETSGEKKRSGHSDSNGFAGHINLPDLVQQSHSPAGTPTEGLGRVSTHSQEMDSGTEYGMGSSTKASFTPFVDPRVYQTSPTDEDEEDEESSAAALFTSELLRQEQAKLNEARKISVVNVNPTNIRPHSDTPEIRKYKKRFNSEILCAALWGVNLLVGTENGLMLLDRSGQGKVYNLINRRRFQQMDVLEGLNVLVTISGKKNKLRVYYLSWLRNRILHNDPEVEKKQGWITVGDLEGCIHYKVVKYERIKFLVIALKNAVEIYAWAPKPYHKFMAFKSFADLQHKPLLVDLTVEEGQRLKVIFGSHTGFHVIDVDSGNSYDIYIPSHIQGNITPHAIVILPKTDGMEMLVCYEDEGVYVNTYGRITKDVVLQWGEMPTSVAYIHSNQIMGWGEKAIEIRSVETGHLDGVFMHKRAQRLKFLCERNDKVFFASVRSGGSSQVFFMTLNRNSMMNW
Sequence of Serine/threonine-protein kinase 10 (Homo sapiens) (O94804 whole entry, looked up): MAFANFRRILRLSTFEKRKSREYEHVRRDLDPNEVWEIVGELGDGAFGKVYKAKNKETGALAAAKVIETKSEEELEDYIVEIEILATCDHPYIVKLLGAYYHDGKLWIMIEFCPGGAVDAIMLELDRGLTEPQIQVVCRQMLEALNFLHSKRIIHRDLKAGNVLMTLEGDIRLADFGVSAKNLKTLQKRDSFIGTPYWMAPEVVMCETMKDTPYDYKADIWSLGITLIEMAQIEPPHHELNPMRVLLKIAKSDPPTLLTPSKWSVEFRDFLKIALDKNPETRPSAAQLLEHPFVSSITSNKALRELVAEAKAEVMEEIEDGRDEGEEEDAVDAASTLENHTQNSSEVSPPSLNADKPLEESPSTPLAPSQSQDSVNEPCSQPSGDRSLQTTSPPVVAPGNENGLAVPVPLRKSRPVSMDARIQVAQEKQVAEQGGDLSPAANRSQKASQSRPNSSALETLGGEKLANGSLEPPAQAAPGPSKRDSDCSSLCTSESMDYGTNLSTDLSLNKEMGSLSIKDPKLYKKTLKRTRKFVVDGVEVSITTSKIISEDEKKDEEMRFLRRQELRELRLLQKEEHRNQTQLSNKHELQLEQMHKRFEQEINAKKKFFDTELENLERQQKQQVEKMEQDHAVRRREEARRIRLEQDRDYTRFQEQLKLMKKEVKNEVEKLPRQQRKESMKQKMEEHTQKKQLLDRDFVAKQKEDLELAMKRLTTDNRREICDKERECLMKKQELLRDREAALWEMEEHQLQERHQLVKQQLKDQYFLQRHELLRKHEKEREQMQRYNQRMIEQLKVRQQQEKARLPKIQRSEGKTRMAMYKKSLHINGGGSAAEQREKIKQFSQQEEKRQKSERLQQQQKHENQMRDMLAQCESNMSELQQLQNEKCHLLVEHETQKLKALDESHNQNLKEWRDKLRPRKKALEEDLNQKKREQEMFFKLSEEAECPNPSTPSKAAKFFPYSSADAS

With `CCN1CCN(Cc2ccc(NC(=O)c3ccc(C)c(/C=C/c4cnc5[nH]ccc5c4OC)c3)cc2C(F)(F)F)CC1`, the inhibition is 30% in [1]; 37.1% in [2]; 69.2% in assay [3]; > 90% in [4]; > 95% in assay [6]; 39.6% in assay [7]. Also, the inhibition in assay [9] was determined as 11.5%. Half-maximal inhibition in assay [5] (IC50) was put at 80.9 nM. The inhibition at 0.05 µM in assay [8] was -27%.

As for `CCN1CCN(Cc2ccc(NC(=O)c3ccc(C)c(Oc4ccnc5[nH]ccc45)c3)cc2C(F)(F)F)CC1`, the inhibition in assay [1] was 87%; in assay [2], 42.8%; in assay [3] it was 51.9%; in assay [4], -4.2%; in [6], > 95%; in [7], 40.5%. Further, the inhibition in [9] amounted to 65.4%. In [5], it took 56.4 nM to reach half-maximal inhibition (IC50). Further, the inhibition at 0.05 µM in [8] was -7.2%.
